M1 antag = blocks the rat M1 muscarinic receptor response to acetylcholine; CHO-M1 cells, Fluo-4 calcium, ACh EC80 antagonist mode; hits give low values; B-score at 10 µM; 64,000 compounds, 3.4% hits;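 active = calcium fluorescence response, raw or row-and-column corrected B-score, differing from the plate sample mean either way at a set confidence level, mostly lower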
S1P3 agonist = agonists of human S1P3 receptor | Q99500 | S1P3 NFAT-BLA reporter cells, agonism, FRET ratio; relative to 1 µM S1P, basal subtracted | activation, % at 4.5 µM | 60,000 compounds, 0.1% hits | AID 373;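 active = activation above the screen-wide mean plus 3 SD, cut at about 4.5% in these data, passing the limit was not always enough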
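Measure – % activation relative to 1 µM S1P (100%), per plate · System – stable CHO line with human S1P3, Gα16, NFAT-BLA reporter · Timing – cells plated overnight, compound 4 h 37 °C, substrate 2 h RT · Technique – fluorescent BLA substrate, ex 405 nm, em 460/535 nm ratio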
D1 allo mod = D1 dopamine receptor (human) allosteric modulation. B-score at 10 µM. 58,000 compounds, 5.9% hits. P21728. AID 641. HEK293 D1, CRE-luciferase, dopamine EC30 potentiation; actives deviate in either direction;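 active = luminescence count or its row- and column-corrected plate score outside the 99.7% band of the plate's sample wells, on either side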
Target sequence (P21728 whole entry, looked up): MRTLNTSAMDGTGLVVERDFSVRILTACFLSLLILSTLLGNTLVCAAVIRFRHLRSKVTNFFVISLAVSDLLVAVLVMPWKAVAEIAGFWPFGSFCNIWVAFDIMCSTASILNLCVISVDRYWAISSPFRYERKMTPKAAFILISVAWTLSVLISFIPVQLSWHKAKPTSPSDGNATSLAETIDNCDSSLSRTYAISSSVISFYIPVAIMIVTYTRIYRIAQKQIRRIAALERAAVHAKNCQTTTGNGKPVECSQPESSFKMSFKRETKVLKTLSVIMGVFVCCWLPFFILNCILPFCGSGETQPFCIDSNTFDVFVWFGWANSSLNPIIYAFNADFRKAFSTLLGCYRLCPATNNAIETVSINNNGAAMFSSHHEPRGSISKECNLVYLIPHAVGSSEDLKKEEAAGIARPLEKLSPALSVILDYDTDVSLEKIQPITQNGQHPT
M1 agonist = agonists of M1 muscarinic receptor; B-score at 10 µM; 64,000 compounds, 3% hits; AID 626; CHO-M1 cells, Fluo-4 calcium fluorescence, agonist mode; hits give high values;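 active = fluorescence rise, raw or as B-score row- and column-corrected plate score, outside the 99.7% band of its plate's samples, either direction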
TNAP act mid DEA = activators of human TNAP at intermediate phosphate acceptor | purified TNAP, CDP-star luminescence, 100 mM DEA, 30 min; hits give high values; scale: 0 levamisole-inhibited, 1 vehicle-only enzyme | activation factor at 20 µM | 64,000 tested, under 10 active;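 active = activation factor of at least 2 at 20 µM, relative to controls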
S1P1 ag-PAM = agonists and agonism potentiators of human S1P1 receptor; S1P1 CRE-bla cells, forskolin, beta-lactamase FRET, potentiator mode; S1P1 agonist co-added at EC20, 2 nM; 100% = saturating reference agonist, 0% = basal; activation, % at 9.5 µM; 56,000 compounds, 0.57% hits; AID 449;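 active = activation above a cutoff set at the mean activation of all tested compounds plus 3 SD, cut at about 54% in these data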;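 also: forskolin at 4 µM as EC80 and the EC20 agonist is SEW2871; 100% = SEW2871 at its EC100 plus forskolin at EC80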
D1 PAM confirm = confirmation of human D1 dopamine receptor allosteric modulators. HEK293 D1 CRE-luciferase, dopamine EC30 potentiation; hits give high values. luminescence at 10 µM. 2,200 compounds, 88% hits. shares compounds with D1 allo mod;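 active = luminescence in either of two replicates above the same-plate mean plus 3 SD of the low-dose dopamine control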
D1 ag no DA = D1 (human) signaling in absence of dopamine | AID 646 | 1,900 compounds, 0.8% hits | luminescence at 10 µM | HEK293 D1 CRE-luciferase, luminescence, no dopamine; hits give high values | shares compounds with D1 allo mod; in the data active = luminescence above about 3900
Isoprot counter = counter-screen for D1 modulators: isoproterenol response in HEK293 cells; shares compounds with D1 allo mod; HEK293 D1 CRE-luciferase, isoproterenol EC30 counter-screen; hits give high values; luminescence at 10 µM; 2,200 compounds, 63% hits;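 active = luminescence in either replicate above plate mean of wells with a partly effective reference agonist dose plus 3 SD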;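 also: isoproterenol raises cAMP through native beta-adrenoceptor Gs so signal bypasses D1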
An asterisk follows results filed as active; · = no result given. A selection: hits, their analogues and other compounds. The true share with any hit is near 11%.

SMILES	M1 antag	S1P3 agonist	D1 allo mod	M1 agonist	TNAP act mid DEA	S1P1 ag-PAM	D1 PAM confirm	D1 ag no DA	Isoprot counter
CCOc1cc(C(=O)Nc2ccc3c(c2)OCO3)ccc1OC(F)F	-0.31	0	7.6*	-0.65	0.9	10	13356*	1552	3896*
C=CCN=C(NC#N)SCc1ccccc1Cl	-0.36	-1	7.4*	-0.54	0.9	5	8148*	·	2628
C/C(Cl)=C/Cn1c(SCc2ccc(Cl)cc2)nc2c1c(=O)[nH]c(=O)n2C	-0.45	0	8.8*	-0.47	0.9	-20	10156*	1472	3628*
CCn1cc(NC(=O)Nc2ccccc2C(=O)OC)c(C(N)=O)n1	0.5	-1	·	1.2	0.9	-15	·	·	·
Cc1cc(N2CCCCC2)n2nc(C)c(-c3ccccc3)c2n1	-0.00084	0	0.33	-0.89	0.9	-9	·	·	·
O=C(NCc1ccc2c(c1)OCO2)C1CCC(CNc2c(N3CCCC3)c(=O)c2=O)CC1 (stereo not given)	0.23	0	2.3*	0.65	0.9	-19	5332	1668	2728
NS(=O)(=O)c1ccc(NC(=O)COC(=O)CCNC(=O)NC23CC4CC(CC(C4)C2)C3)cc1	-0.0036	·	1.6	0.003	0.9	·	·	·	·
COC(=O)CN(c1ccc(F)cc1)S(=O)(=O)c1ccc2c(c1)OCCO2	0.19	0	-0.8	-0.1	0.9	-11	·	·	·
N#Cc1c(N)n(C2CCCCC2)c2nc3ccccc3nc12	0.5	6	3.3*	-0.12	0.9	-64	10836*	1704	3052*
COc1ccc(Cn2c(CCCO)nc3ccccc32)cc1OC	0.056	2	14*	0.1	0.9	-17	15968*	1476	6660*
Fc1ccc(-c2nnc(CN3CCC(c4nc5ccccc5s4)CC3)o2)cc1	0.94	0	-0.93	0.16	1.1	34	·	·	·
O=C(O)c1ccc2noc(-c3ccccc3)c2c1	0.29	0	3*	-0.89	0.8	12	6504	1520	2716
O=C(COC(=O)C1(c2ccccc2)CC1)N1CCN(c2ccc(F)cc2)CC1	-0.88	-2	-0.75	-0.22	0.9	8	·	·	·
CCOC(=O)c1oc2ccc(S(=O)(=O)N3CCOCC3)cc2c1C	-0.21	·	4.3*	-1.2	1	·	7344*	1548	2632
Fc1ccc(-n2[nH]nnc2=S)cc1N1CCCC1	0.003	·	0.89	-0.79	0.9	·	·	·	·
CC(C)Sc1nc2c(c(=O)n1C)SC(C)C2 (stereo not given)	-0.089	-1	3.4*	0.34	1	-12	8852*	1524	2736
CC1CCC2(CC1)NC(=O)N(Cc1nc(-c3ccccc3)no1)C2=O (stereo not given)	-0.5	1	0.81	-0.71	0.9	-59	·	·	·
CCOc1ccc(C(C)=O)cc1COc1ccc(-n2cnnn2)cc1	-0.9	-2	5.9*	-0.24	0.9	20	15484*	1632	3708*
CC(=O)N1CCN=C1SCc1cccc(C(F)(F)F)c1	0.65	0	4.9*	0.17	1	0	10200*	1640	3480*
CC(=O)Nc1ccccc1N(C)S(=O)(=O)c1ccc(C)cc1	-0.45	-2	-0.86	-1.2	1	6	·	·	·
Cc1cc(C)c(C#N)c(SCC(=O)N2CCN(Cc3ccccc3)CC2)n1	0.059	-2	0.17	0.076	0.9	-3	·	·	·
N#Cc1c(N)oc(-c2ccc3c(c2)OCO3)c1-c1ccc2c(c1)OCO2	0.92	·	4.5*	-0.33	0.9	·	26576*	1760	4016*
COc1ccc(OC)c(N2C(=O)C(Cl)=C(N3CCCCC3)C2=O)c1	-0.64	-1	8.9*	1.6	0.8	-6	6148*	1528	2644
Cn1c(CN2CCCCC2)nc2cc(NS(=O)(=O)c3ccc(Cl)cc3)ccc21	-0.86	-1	0.52	-1.6	1	·	·	·	·
COc1ccc(CCNS(=O)(=O)c2ccc3c(c2)OCCO3)cc1	0.084	0	0.95	-1.1	0.8	-11	·	·	·
SMILES	M1 antag	S1P3 agonist	D1 allo mod	M1 agonist	TNAP act mid DEA	S1P1 ag-PAM	D1 PAM confirm	D1 ag no DA	Isoprot counter
Cc1cc(C)n2nc3ccccc3c2n1	0.61	-1	2.8*	-0.73	0.9	-27	10324*	1660	3900*
c1ccc2c(c1)nc(NC1CCCCC1)c1nncn12	-0.065	0	14*	-0.59	0.8	-28	9836*	1048	3160*
O=C(O)CCC(=O)NC1CCCCC1NC(=O)CCC(=O)O (stereo not given)	0.4	-2	-0.082	0.63	0.9	6	·	·	·
CN(Cc1ccccc1)S(=O)(=O)c1ccc2c(c1)OCCO2	-0.47	-1	-0.15	0.063	1	·	·	·	·
CCNc1nc(NC(C)C)nc(N(C#N)Cc2ccccc2)n1	0.21	0	8.9*	0.85	0.9	-12	22672*	1600	5772*
CCOC(=O)c1ccccc1NC1CC(=O)N(c2ccccc2C)C1=O (stereo not given)	1.8	0	0.69	1.2	0.9	15	·	·	·
COc1cc(CN(C(=O)c2ccco2)c2ccc(C)cc2)ccc1O	-0.69	-1	9.5*	-0.47	0.9	·	13744*	1484	4300*
COCCN1Cc2cccc(C(=O)Nc3cccnc3)c2C1=O	-0.14	0	2.9	0.017	0.9	-15	·	·	·
O=C(OCc1ccccc1Cl)c1ccc(-n2cnnc2)cc1	1.3	-1	0.36	1.9	1	-5	·	·	·
CCSc1nc2c(c(=O)[nH]c(=O)n2C)n1C/C=C(/C)Cl	0.26	1	14*	-0.037	1	-19	19268*	1408	6604*
COc1ccc(NC(=O)c2ccc(NS(=O)(=O)c3c(C)noc3C)cc2)cc1OC	-0.31	0	8.8*	0.027	1	0	5712*	1524	2272
CC(=O)Nc1ccc(Nc2nc(C)nc3c2oc2ccccc23)cc1	·	0	·	·	1	-59	·	·	·
Cc1ccccc1NC(=O)c1cc(S(=O)(=O)N2CCOCC2)ccc1F	0.34	0	-0.092	-0.33	0.9	-2	·	·	·
O=C(NC1CCCCC1)C1CCN(S(=O)(=O)N2CCCCCC2)CC1	0.64	0	-0.014	-1.5	1	0	·	·	·
CC(=O)c1c(C)[nH]c(C(=O)OCn2nnc3ccccc3c2=O)c1C	0.12	0	2.4*	-0.14	0.9	-36	5372	·	2504
COc1cccc2cc(C(=O)N3CCC(C)CC3)c(=O)oc12	0.096	-1	0.87	-0.95	1	-8	·	·	·

From PubChem BioAssay
